Data: ChEMBL document CHEMBL1129267, “Aryl 1-but-3-ynyl-4-phenyl-1,2,3,6-tetrahydropyridines as potential antipsychotic agents: synthesis and structure-activity relationships” (J Med Chem, 1996)

Legend:
D(2) dopamine receptor [1] = biological target: T1, D(2) dopamine receptor (Rattus norvegicus, UniProt P61169); assay: Binding affinity at Dopamine receptor D2 in rat striatal membrane by [3H]spiperone displacement.; type: cell membranes, Striatum
Procedure, shortened: (§1)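 Rat striatal membranes; [³H]spiperone 0.2 nM final; nonspecific binding defined with (+)-butaclamol 1.0 µM final. Four to six concentrations, each run in triplicate; Ki obtained by nonlinear regression analysis.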

Rattus norvegicus [2] = assay: In vivo inhibition of locomotor activity in the rat following p.o. administration.; type: functional; conditions: po
Mus musculus [3] = assay: (§2) Compound was tested for the inhibition of locomotor activity (LMA)by administering Intraperitoneally in mouse.; type: functional; conditions: ip
Mus musculus [4] = assay: as §2; type: functional; conditions: ip; remark: listed apart in the source
Procedure, shortened: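 Mice dosed ip, then tested immediately for 1 h in darkened cylindrical photobeam chambers. Percent inhibition of locomotor activity relative to vehicle-treated animals; ED50 derived from three to six doses, n = 6-18 animals/dose.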

D(2) dopamine receptor [5] = biological target: T1, D(2) dopamine receptor; assay: Compound was evaluated for their affinity against dopamine receptor D2 by displacing [3H]-spiperone in rat striatal membrane; type: cell membranes, Striatum; procedure, shortened: as §1
Rattus norvegicus [6] = assay: Compound was tested for the inhibition of locomotor activity (LMA)by administering orally in rat; type: functional; conditions: po
Procedure, shortened: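 Rats dosed orally 1 h before a 30 min test in darkened cylindrical photobeam chambers. Percent inhibition of locomotor activity relative to vehicle-treated animals; ED50 derived from three to six doses, n = 6-18 animals/dose.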

[7] = biological target: T2, 5-hydroxytryptamine receptor 1A (Rattus norvegicus, UniProt P19327); assay: (§3) Binding affinity against serotonin 5-hydroxytryptamine 1A receptor using radioligand [3H]8-OH-DPAT binding assay; set-up: species or system Homo sapiens
T2 sequence (P19327 whole entry): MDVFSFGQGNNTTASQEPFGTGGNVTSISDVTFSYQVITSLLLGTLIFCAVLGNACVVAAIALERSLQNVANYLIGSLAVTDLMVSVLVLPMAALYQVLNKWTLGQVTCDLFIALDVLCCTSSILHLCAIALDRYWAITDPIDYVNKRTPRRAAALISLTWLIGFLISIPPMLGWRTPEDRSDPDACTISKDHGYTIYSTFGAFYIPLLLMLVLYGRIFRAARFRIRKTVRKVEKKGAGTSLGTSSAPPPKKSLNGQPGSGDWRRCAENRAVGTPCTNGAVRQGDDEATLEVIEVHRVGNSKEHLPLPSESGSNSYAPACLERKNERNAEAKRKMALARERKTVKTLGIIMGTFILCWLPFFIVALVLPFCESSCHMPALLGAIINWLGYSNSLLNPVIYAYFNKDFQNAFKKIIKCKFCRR
Procedure, shortened: (§4)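 Rat hippocampal membranes labelled with [³H]-8-OH-DPAT (0.4 nM final); nonspecific binding with 8-OH-DPAT (1 µM).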

[8] = biological target: T3, Adrenergic receptor alpha-1 (Rattus norvegicus, UniProt P15823+P23944+P43140); assay: Binding affinity against Alpha-1 adrenergic receptor using radioligand [3H]prazosin binding assay.; type: protein assay
T3 sequence (P15823 whole entry): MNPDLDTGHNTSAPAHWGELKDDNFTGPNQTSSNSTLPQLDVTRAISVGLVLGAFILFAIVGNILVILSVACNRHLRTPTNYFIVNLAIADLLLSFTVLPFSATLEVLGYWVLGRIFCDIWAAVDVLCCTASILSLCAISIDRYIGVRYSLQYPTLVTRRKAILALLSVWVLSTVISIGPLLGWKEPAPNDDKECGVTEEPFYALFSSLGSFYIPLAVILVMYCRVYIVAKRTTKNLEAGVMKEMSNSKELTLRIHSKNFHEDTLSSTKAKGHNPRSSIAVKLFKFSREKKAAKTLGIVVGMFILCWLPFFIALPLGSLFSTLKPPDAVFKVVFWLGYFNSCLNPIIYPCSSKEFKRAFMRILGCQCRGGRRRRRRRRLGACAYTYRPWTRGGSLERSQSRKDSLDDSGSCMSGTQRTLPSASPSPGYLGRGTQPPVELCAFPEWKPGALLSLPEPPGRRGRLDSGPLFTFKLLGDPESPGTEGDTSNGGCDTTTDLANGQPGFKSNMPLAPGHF
T3 sequence (P23944 whole entry): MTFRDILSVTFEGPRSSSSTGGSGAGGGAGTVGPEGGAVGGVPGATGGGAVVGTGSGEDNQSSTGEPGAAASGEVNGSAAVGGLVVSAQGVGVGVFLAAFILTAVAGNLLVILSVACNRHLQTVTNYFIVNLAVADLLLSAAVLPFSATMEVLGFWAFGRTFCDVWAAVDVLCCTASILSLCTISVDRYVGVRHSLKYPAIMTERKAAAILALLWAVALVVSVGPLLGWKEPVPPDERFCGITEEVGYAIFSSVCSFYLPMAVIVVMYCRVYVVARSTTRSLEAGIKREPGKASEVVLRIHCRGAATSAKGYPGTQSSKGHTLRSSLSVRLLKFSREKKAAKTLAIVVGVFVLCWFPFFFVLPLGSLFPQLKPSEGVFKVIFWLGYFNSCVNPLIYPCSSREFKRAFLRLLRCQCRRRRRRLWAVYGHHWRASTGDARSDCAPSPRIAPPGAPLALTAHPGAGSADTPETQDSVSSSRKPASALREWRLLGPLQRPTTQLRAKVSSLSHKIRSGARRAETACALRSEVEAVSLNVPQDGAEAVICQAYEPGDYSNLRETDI
T3 sequence (P43140 whole entry): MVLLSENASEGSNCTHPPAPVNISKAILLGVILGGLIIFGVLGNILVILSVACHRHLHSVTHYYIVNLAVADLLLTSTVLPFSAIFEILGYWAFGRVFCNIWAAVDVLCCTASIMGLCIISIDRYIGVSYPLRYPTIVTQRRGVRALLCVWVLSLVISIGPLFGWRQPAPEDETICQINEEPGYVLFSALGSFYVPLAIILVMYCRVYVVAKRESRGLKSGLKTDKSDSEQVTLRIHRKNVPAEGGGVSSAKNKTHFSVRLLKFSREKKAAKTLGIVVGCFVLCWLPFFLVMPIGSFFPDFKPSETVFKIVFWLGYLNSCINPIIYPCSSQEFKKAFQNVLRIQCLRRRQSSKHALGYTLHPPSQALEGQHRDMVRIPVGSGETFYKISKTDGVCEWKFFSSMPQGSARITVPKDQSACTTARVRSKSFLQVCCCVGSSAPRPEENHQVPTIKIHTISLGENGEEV
Procedure, shortened: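 Inhibition of [³H]prazosin (0.1 nM final) binding in rat cortex membranes; phentolamine (10 µM final) defines nonspecific binding.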

D(2) dopamine receptor [9] = biological target: T4, D(2) dopamine receptor (Homo sapiens, UniProt P14416); assay: Compound was evaluated […] for Dopamine receptor D2 mitogenesis. [3H]thymidine incorporation in CHO p-5 cells expressing human D2 receptors.; type: organism-based
Procedure, shortened: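 CHO p-5 cells transfected with human D2L receptor are grown 2 days at 37 °C in medium with 10% calf serum, then rinsed and put in serum-free medium. Compound (in water) is added for 16-17 h, then [³H]thymidine (1 µCi/well) for 4 h. Cells are harvested and counted. Maximal effect is given as % of quinpirole (100%).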

D(2) dopamine receptor [10] = biological target: T1, D(2) dopamine receptor; assay: Binding affinity against Dopamine receptor D2 in CHO-K1 cells using radioligand [3H]NPA binding assay; type: cell-based
Monkey = assay: Compound was tested for inhibition of conditioned avoidance after administering perorally(po) in squirrel monkeys; type: functional; conditions: Cebidae, in Saimiri
Rattus norvegicus [11] = assay: Percent decrease of the firing rate of rat substantia nigra DA neurons at a dose of 2.5 mg/kg ip; type: functional; conditions: route intraperitoneal
Rattus norvegicus [12] = assay: Percent reversal of the increase on DOPA levels in the striatum of GBL-treated rats at a dose of 10 mg/kg ip; type: functional; conditions: route intraperitoneal
D(2) dopamine receptor [13] = biological target: T4, D(2) dopamine receptor; assay: […] Dopamine receptor D2 mitogenesis measured as [3H]thymidine incorporation in CHO p-5 cells expressing human D2 receptors
Procedure, shortened: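 CHO p-5 cells transfected with human D2L are grown 2 days at 37 °C in medium with 10% calf serum, rinsed, and switched to serum-free medium plus compound in water. After 16-17 h, [³H]thymidine (1 µCi/well) is added for 4 h; cells are harvested onto filters and counted.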

D(3) dopamine receptor = D(3) dopamine receptor (Homo sapiens, UniProt P35462); assay: Binding affinity against human Dopamine receptor D3 in CHO-K1 cells using [3H]spiperone as radioligand; type: cell-based
[14] = biological target: T2, 5-hydroxytryptamine receptor 1A; assay: as §3; procedure, shortened: as §4
D(4) dopamine receptor = biological target: T5, D(4) dopamine receptor (Homo sapiens, UniProt P21917); assay: Binding affinity against human Dopamine receptor D4 in CHO-K1 cells using [3H]spiperone as radioligand; type: cell-based
T5 sequence (P21917 whole entry): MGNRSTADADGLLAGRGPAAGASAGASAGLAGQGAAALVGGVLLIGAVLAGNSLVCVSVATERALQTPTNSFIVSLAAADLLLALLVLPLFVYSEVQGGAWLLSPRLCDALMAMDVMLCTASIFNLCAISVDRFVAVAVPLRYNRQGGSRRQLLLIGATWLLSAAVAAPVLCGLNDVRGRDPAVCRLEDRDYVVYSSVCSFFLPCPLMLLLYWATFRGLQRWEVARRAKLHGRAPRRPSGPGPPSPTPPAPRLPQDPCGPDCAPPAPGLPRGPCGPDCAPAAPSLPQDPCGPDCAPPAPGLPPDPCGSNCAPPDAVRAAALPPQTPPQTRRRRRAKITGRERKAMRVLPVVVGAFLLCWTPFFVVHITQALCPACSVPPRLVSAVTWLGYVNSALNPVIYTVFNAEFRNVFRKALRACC
Procedure, shortened: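 Human D4.2 receptor expressed in CHO K1 cells; [³H]spiperone 0.2 nM final; nonspecific binding defined with haloperidol 1.0 µM final.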

T1 sequence (P61169 whole entry): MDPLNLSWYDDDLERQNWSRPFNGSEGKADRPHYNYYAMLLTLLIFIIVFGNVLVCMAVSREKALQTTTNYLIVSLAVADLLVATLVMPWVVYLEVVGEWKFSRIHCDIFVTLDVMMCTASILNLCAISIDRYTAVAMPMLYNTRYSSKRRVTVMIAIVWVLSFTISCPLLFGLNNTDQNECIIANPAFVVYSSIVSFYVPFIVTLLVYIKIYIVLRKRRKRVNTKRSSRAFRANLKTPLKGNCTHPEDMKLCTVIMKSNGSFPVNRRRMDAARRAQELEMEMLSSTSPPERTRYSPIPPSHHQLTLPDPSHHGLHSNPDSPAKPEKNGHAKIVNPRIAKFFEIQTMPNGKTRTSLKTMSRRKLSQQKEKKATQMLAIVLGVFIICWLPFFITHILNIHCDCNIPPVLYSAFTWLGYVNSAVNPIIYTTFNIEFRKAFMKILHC
T4 sequence (P14416 whole entry): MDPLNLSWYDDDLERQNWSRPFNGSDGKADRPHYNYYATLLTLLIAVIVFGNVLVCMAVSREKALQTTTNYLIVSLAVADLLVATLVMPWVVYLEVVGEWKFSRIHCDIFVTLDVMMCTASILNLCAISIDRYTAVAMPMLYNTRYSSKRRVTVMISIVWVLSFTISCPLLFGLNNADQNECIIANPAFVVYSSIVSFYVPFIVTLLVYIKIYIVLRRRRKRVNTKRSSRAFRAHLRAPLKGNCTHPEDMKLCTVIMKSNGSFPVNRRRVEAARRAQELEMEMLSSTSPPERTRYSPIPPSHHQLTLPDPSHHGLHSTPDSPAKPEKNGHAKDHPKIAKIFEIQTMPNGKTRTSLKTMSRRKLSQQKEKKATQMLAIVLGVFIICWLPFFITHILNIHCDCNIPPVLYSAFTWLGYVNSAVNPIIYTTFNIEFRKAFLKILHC
Sequence of D(3) dopamine receptor (P35462 whole entry): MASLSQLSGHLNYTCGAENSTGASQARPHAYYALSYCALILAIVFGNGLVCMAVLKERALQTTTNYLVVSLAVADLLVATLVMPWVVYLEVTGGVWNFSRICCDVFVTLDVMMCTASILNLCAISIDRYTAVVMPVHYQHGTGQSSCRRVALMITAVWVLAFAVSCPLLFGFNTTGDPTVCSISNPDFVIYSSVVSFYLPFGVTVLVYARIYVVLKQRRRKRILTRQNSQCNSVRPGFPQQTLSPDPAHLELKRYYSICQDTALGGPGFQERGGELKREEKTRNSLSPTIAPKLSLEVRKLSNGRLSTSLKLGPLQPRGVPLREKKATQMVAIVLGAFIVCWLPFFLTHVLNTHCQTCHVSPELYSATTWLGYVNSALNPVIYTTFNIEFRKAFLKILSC

Structure (SMILES) | Ki (D(2) dopamine receptor [1]) | ED50 (Rattus norvegicus [2]) | ED50 (Mus musculus [3]) | other results
C(#Cc1cncc2ccccc12)CCN1CC=C(c2ccccc2)CC1 | 73 nM | 3.8 mg/kg | – | –
C(#Cc1ccc2occc2c1)CCN1CC=C(c2ccccc2)CC1 | 440 nM | 10.6 mg/kg | 2.5 mg/kg | –
Fc1ccc(N2CCN(CCC#Cc3cccnc3)CC2)cc1 | 1670 nM | 4.3 mg/kg | – | ED50 (Mus musculus [4]): 4.7 mg/kg
C(#Cc1cnc2ccccc2c1)CCN1CC=C(c2ccccc2)CC1 | 30 nM | – | – | –
C(#Cc1ccccn1)CCN1CC=C(c2ccccc2)CC1 | 136 nM | 15.8 mg/kg | – | –
C(#Cc1cccnc1)CCN1CCN(c2ncccn2)CC1 | > 10000 nM | – | > 30 mg/kg | –
C(#Cc1ccc2c(c1)OCCO2)CCN1CC=C(c2ccccc2)CC1 | 127 nM | > 30 mg/kg | 2.2 mg/kg | –
C(#Cc1ccccc1)CCN1CC=C(c2ccccc2)CC1 | – | – | 9.5 mg/kg | Ki (D(2) dopamine receptor [5]): 284 nM; ED50 (Rattus norvegicus [6]): 20.5 mg/kg
C(#Cc1cccnc1)CCN1CCN(c2ccccn2)CC1 | – | > 30 mg/kg | – | ED50 (Mus musculus [4]): 2.2 mg/kg
Nc1cccc(C#CCCN2CC=C(c3ccccc3)CC2)c1 | – | – | – | Ki [7]: 1550 nM; Ki [8]: 107 nM; Ki (D(2) dopamine receptor [5]): 87 nM; Max effect (D(2) dopamine receptor [9]): 75%; Ki (D(2) dopamine receptor [10]): 18 nM; ED50 (Monkey): 9.3 mg/kg; ED50 (Mus musculus [4]): 0.68 mg/kg; Decrease (Rattus norvegicus [11]): 98%; Decrease (Rattus norvegicus [12]): 42%; ED50 (Rattus norvegicus [6]): 5.6 mg/kg
C(#Cc1ccncc1)CCN1CC=C(c2ccccc2)CC1 | 32 nM | 4.4 mg/kg | – | Ki [8]: 25.8 nM; EC50 (D(2) dopamine receptor [13]): 1 nM; Ki (D(3) dopamine receptor): 6.5 nM; Ki (D(2) dopamine receptor [10]): 4.1 nM; ED50 (Monkey): 11.9 mg/kg; Decrease (Rattus norvegicus [11]): 93%; Ki [14]: 593 nM; Ki (D(4) dopamine receptor): 570 nM
COc1ccc(C#CCCN2CC=C(c3ccccc3)CC2)cc1 | 327 nM | > 30 mg/kg | 3.3 mg/kg | –
